Test results as given in publication PMC11613628 (Journal of Medicinal Chemistry, 2024).
“Also recorded” adds a separate entry of the source. Like-named read-outs stand apart in the source and are kept apart here. Where a SMILES comes first, the peptide text is derived from it. Bridges are numbered along the chain shown (N, C = ends). [ ]: non-standard residue; d: D form. Tyr(SO2F) = N[C@@H](Cc1ccc(OS(=O)(=O)F)cc1)C(=O)O; S5 = C=CCCC[C@](C)(N)C(=O)O

Key:
[1] = molecular target: T1, 6×His-tagged hMcl-1(172–323) (Homo sapiens, UniProt Q07820); conditions: against hMcl-1; previously identified minimal binding peptide; cited from earlier work
[2] = molecular target: T1, 6×His-tagged hMcl-1(172–323); assay: DELFIA displacement assay; format: binding
Outline: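 6×His-tagged hMcl-1(172–323) (16 nM) in a heterogeneous DELFIA format. The test agent displaces a biotinylated BIM BH3 reference peptide. Test agent was preincubated with protein for a fixed time (2 h for the peptide series) before dose–response measurement. IC50 was taken from the dose–response curves, and the ratio line is the ratio of these IC50 values.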

6×His-hBfl-1(1–149) = assay: DELFIA displacement assay against hBfl-1; format: binding, human; conditions: same experimental conditions as the hMcl-1 DELFIA assay
hMcl-1(172–323) [3] = molecular target: T2, hMcl-1(172–323) (Homo sapiens, UniProt Q07820); assay: SDS gel electrophoresis, covalent adduct formation; format: binding; conditions: 10 μM protein, 100 μM compound
Outline: (§1)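 Wild-type, His224Ala, His252Ala or Lys234Ala hMcl-1(172–323) (10 μM) was incubated with or without 100 μM test agent in 50 mM phosphate pH 7.5, 150 mM NaCl, 1% DMSO. Samples ran on 12% Bis-Tris SDS-PAGE with MOPS running buffer and protein stain. Mutants were sampled at 7 h. Wild type was also sampled over a time course, and complex formation was estimated qualitatively from the gel.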

hMcl-1(172–323) [4] = molecular target: T2, hMcl-1(172–323); assay: LC-MS analysis of covalent complex; format: binding; conditions: 10 μM protein, 100 μM compound, 7 h, room temperature
[5] = molecular target: His224Ala hMcl-1(172–323) (Homo sapiens, UniProt Q07820, H224A); assay: LC-MS analysis of covalent complex, His224Ala mutant; format: binding; conditions: 10 μM protein, 100 μM compound, 7 h
hMcl-1 = hMcl-1 (Homo sapiens, UniProt Q07820); assay: Kinetic measurements with the DELFIA assay; format: binding
Outline: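 In the DELFIA format, wells with 16 nM Mcl-1 and 1:2000 Eu–N1 anti-6×His antibody were incubated 2 h, then with test compound for 0, 2, 5, 10, 20 and 40 min. Wells were washed three times and given enhancement solution for 10 min, then Eu fluorescence was read (excitation 340, emission 615). kobs came from the slope of % inhibition versus time, plotted against concentration and fitted hyperbolically to give KI and kinact.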

[6] = Chemical stability in aqueous buffer by 1D 1H and 19F NMR; format: physicochemical; conditions: 100 μM in 50 mM phosphate pH 7.5, 150 mM NaCl; up to 48 h
Outline: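 Test compound at 100 μM in 50 mM phosphate pH 7.5, 150 mM NaCl. 1D 1H spectra were collected at set time points, and 19F 1D spectra were recorded in the same buffer at various time points on a 600 MHz instrument. Stability was judged from changes in the spectra over time.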

[7] = Plasma stability by 1D 1H NMR; format: in vitro ADME; conditions: human plasma in PBS
[8] = molecular target: hMcl-1(172–323) His224Ala (Homo sapiens, UniProt Q07820, H224A); assay: SDS gel electrophoresis, His224Ala mutant; format: binding; conditions: 100 μM compound, 7 h
Outline: as §1

[9] = molecular target: hMcl-1(172–323) Lys234Ala (Homo sapiens, UniProt Q07820, K234A); assay: SDS gel electrophoresis, Lys234Ala mutant; format: binding; conditions: 100 μM compound, 7 h
Outline: as §1

[10] = molecular target: hMcl-1(172–323) His252Ala (Homo sapiens, UniProt Q07820, H252A); assay: SDS gel electrophoresis, His252Ala mutant; format: binding; conditions: 100 μM compound, 7 h
Outline: as §1

T1 sequence (Q07820 172-323): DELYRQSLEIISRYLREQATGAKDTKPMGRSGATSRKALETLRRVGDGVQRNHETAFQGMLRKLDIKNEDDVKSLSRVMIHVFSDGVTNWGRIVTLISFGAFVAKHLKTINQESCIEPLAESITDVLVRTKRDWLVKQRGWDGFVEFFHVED
T2 sequence (Q07820 172-323): as above
Chain of His224Ala hMcl-1(172–323) (Q07820 172-323 H224A): as the sequence (Q07820 172-323) above, with H53A counted along it
Chain of hMcl-1 (Q07820 172-323): as the sequence (Q07820 172-323) above
Chain of hMcl-1(172–323) His252Ala (Q07820 172-323 H252A): as the sequence (Q07820 172-323) above, with H81A counted along it
Chain of hMcl-1(172–323) His224Ala (Q07820 172-323 H224A): as the sequence (Q07820 172-323) above, with H53A counted along it
Chain of hMcl-1(172–323) Lys234Ala (Q07820 172-323 K234A): as the sequence (Q07820 172-323) above, with K63A counted along it

| Compound | IC50 [1] | IC50 [2] | times less active against hBfl-1(1–149) than hMcl-1 (6×His-hBfl-1(1–149)) | time to approximately 50% complex formation (hMcl-1(172–323) [3]; qualitative from gel) | time to complete (or nearly complete) adduct formation (hMcl-1(172–323) [3]; qualitative from gel) | covalent adduct by mass spectrometry (hMcl-1(172–323) [4]) | covalent adduct by mass spectrometry [5] | kinact/KI (hMcl-1) | chemical stability in aqueous buffer [6] | plasma stability ([7]; 8 h) | remaining after incubation in plasma ([7]; 24 h) | band shift (stable adduct) (hMcl-1(172–323) [3]; 7 h incubation) | band shift (stable adduct) [8] | band shift (stable adduct) [9] | band shift (stable adduct) [10] |
| --- | --- | --- | --- | --- | --- | --- | --- | --- | --- | --- | --- | --- | --- | --- | --- |
| IAEQLRRIGDRF | 250 nM | – | – | – | – | – | – | – | – | – | – | – | – | – | – |
| CC[C@H](C)[C@H](NC(C)=O)C(=O)N[C@@H](C)C(=O)N[C@@]1(C)CCC/C=C\CCC[C@@](C)(C(=O)N[C@H](C(=O)NCC(=O)N[C@@H](CC(=O)O)C(=O)N[C@@H](CCCNC(=N)N)C(=O)N[C@@H](Cc2ccc(OS(=O)(=O)F)cc2)C(N)=O)[C@@H](C)CC)NC(=O)[C@H](CCCNC(=N)N)NC(=O)[C@H](CC(C)C)NC(=O)[C@H](CCC(N)=O)NC1=O [compound 9] (Ac-IA[S5]QLR[S5]IGDR[Tyr(SO2F)]-NH2; staple (Z) 3-7) | – | 5.8 ± 0.9 nM | ~160 times | ~1 h | ≤ 4 h | corresponding to the anticipated mass of the covalent adduct | could not form a covalent adduct | 67000 ± 3e+07 M⁻¹ s⁻¹ | No significant spectral changes were observed; also recorded: did not observe any degradation | remains mostly intact | ~40% | – | – | – | – |
| CC[C@H](C)[C@H](NC(C)=O)C(=O)N[C@@H](C)C(=O)N[C@@H](CCC(=O)O)C(=O)N[C@@H](CCC(N)=O)C(=O)N[C@@H](CC(C)C)C(=O)N[C@@H](CCCNC(=N)N)C(=O)N[C@@H](CCCNC(=N)N)C(=O)N[C@H](C(=O)NCC(=O)N[C@@H](CC(=O)O)C(=O)N[C@@H](CCCNC(=N)N)C(=O)N[C@@H](Cc1ccc(OS(=O)(=O)F)cc1)C(N)=O)[C@@H](C)CC [compound 6] (Ac-IAEQLRRIGDR[Tyr(SO2F)]-NH2) | – | 8.1 nM | – | – | – | forms a stable 1:1 complex | no MW increase was observed | – | – | – | – | band shift | not with the His224Ala mutant | band shifts | band shifts |
